Experimental data taken from ChEMBL document CHEMBL1138529, “Efficacy, pharmacokinetics, and metabolism of tetrahydroquinoline inhibitors of Plasmodium falciparum protein farnesyltransferase” (Antimicrob Agents Chemother, 2007).
Calls of active or inactive are those of the source.

Assays:
Plasmodium falciparum [1] = assay: Antiplasmodial activity against chloroquine-resistant Plasmodium falciparum K1 by [3H]hypoxanthine uptake; assay type: functional; settings: read-out: ED50 (the source's name)
Method in brief: (§1)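 Asynchronous cultures at 0.5% parasitemia and 0.5% hematocrit in RPMI 1640 with 20% heat-inactivated human A+ plasma, exposed to serially diluted inhibitor (top final 5 μM, from DMSO stock) under 5% CO2/5% O2/90% N2 at 37°C for 48 h. [3H]hypoxanthine was then added for 24 h and harvested counts were background-subtracted against DMSO-only controls. ED50 came from linear regression, as the mean of duplicates.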

Rattus norvegicus [2] = assay: Toxicity in Plasmodium berghei NK65 infected Sprague-Dawley rat assessed as effect on blood counts at 50 mg/kg, perorally administered every 12 hrs for 3 days; assay type: organism-based; parameters: dose 50 mg/kg, route oral; settings: in vivo, po
Method in brief: (§2)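 Female Sprague-Dawley rats, 10-12 weeks, n = 3 per schedule. Dosed 50 mg/kg by oral gavage every 8 h or every 12 h for 72 h. At the end of dosing, blood was sent to a clinical laboratory for complete blood counts, white cell differentials, electrolytes, glucose, renal function, liver enzymes and cholesterol.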

[3] = Metabolic stability in mouse liver microsomes; assay type: ADME, Microsome
Method in brief: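 Pooled female liver microsomes at 0.5 mg/ml in 0.1 M potassium phosphate pH 7.4, 3 mM MgCl2, 1 mM EDTA, with NADPH regenerating system (1 mM NADP+, 5 mM glucose-6-phosphate, 1 U/ml G6PDH). Preincubated 10 min at 37°C, then compound added to 1 μM final. Time points quenched with 3 volumes acetonitrile plus internal standard; parent quantified by LC/MS; half-life reported.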

[4] = Cmax in BALB/c mouse at 50 mg/kg, po; assay type: ADME, organism-based; parameters: dose 50 mg/kg, route oral; settings: in vivo
Method in brief: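 50 mg/kg by oral gavage in 3% EtOH-7% Tween 80-90% normal saline to groups of three females (BALB/c mice, 8–10 weeks, tail bleed; Sprague-Dawley rats, 10–12 weeks, saphenous vein). Plasma extracted with acetonitrile/internal standard, LC/MS; means of three animals. Oral elimination half-life depends on absorption rate as well as elimination.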

[5] = molecular target: Mu-type opioid receptor (Homo sapiens) (UniProt P35372); assay: Inhibition of mu opioid receptor at 10 uM
Method in brief: (§3)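 Radioligand displacement at a contract lab across a panel of 50 receptors, ion channels and transporters, single test concentration 10 μM; loss of specific ligand binding reported as percent, with >50% decrease counted as significant.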

[6] = molecular target: Muscarinic acetylcholine receptor M3 (Homo sapiens) (UniProt P20309); assay: Inhibition of muscarinic M3 receptor at 10 uM; method in brief: as §3
[7] = Inhibition of Plasmodium falciparum protein farnesyltransferase by SPA method
[8] = molecular target: Muscarinic acetylcholine receptor M1 (Homo sapiens) (UniProt P11229); assay: Inhibition of muscarinic M1 receptor at 10 uM; method in brief: as §3
Rattus norvegicus [9] = assay: Toxicity in Plasmodium berghei NK65 infected Sprague-Dawley rat assessed as effect on electrolyte levels at 50 mg/kg, perorally administered every 8 hrs for 3 days; assay type: organism-based; parameters: dose 50 mg/kg, route oral; settings: in vivo, po; method in brief: as §2
Plasmodium falciparum [10] = assay: Antiplasmodial activity against Plasmodium falciparum by [3H]hypoxanthine uptake; assay type: functional; settings: read-out: ED50 (the source's name)
Method in brief: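 Asynchronous P. falciparum (3D7 or K1) in RPMI 1640 with 20% heat-inactivated human A+ plasma, 0.5% parasitemia and 0.5% hematocrit; compound serially diluted, top final 5 μM, 48 h at 37°C under 5% CO2/5% O2/90% N2, then [8-3H]hypoxanthine 0.3 μCi added for 24 h.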

[11] = molecular target: Endothelin-1 receptor (Homo sapiens) (UniProt P25101); assay: Inhibition of ETA receptor at 10 uM
Method in brief: (§4)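 Radioligand displacement screen by a contractor across 50 receptors, ion channels and transporters, test compound at 10 μM; decrease in specific ligand binding expressed as percentage, with >50% decrease taken as significant.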

[12] = molecular target: D(1A) dopamine receptor (Homo sapiens) (UniProt P21728); assay: Inhibition of dopamine D1 receptor at 10 uM; method in brief: as §3
[13] = molecular target: C-C chemokine receptor type 1 (Homo sapiens) (UniProt P32246); assay: Inhibition of CCR1 receptor at 10 uM; method in brief: as §4
[14] = molecular target: Adenosine receptor A3 (Homo sapiens) (UniProt P0DMS8); assay: Inhibition of adenosine A3 receptor at 10 uM; method in brief: as §4
[15] = molecular target: Substance-K receptor (Homo sapiens) (UniProt P21452); assay: Inhibition of NK2 receptor at 10 uM; method in brief: as §4
[16] = molecular target: B2 bradykinin receptor (Homo sapiens) (UniProt P30411); assay: Inhibition of bradykinin B2 receptor at 10 uM; method in brief: as §3
Plasmodium falciparum [17] = assay: Antiplasmodial activity against chloroquine-sensitive Plasmodium falciparum 3D7 by [3H]hypoxanthine uptake; assay type: functional; settings: read-out: ED50 (the source's name); method in brief: as §1
Rattus norvegicus [18] = assay: Toxicity in Plasmodium berghei NK65 infected Sprague-Dawley rat assessed as effect on cholesterol levels at 50 mg/kg, perorally administered every 8 hrs for 3 days; assay type: organism-based; parameters: dose 50 mg/kg, route oral; settings: in vivo, po; method in brief: as §2
[19] = Inhibition of Potassium channel at 10 uM
Method in brief: (§5)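 Radioligand displacement screen at a 10 μM test concentration, run by a contract lab across a panel of 50 receptors, pharmacologically active ion channels and transporters. The read-out is the decrease in specific radiolabeled ligand binding, expressed as a percentage. A decrease above 50% was considered significant.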

Rattus norvegicus [20] = assay: Toxicity in Plasmodium berghei NK65 infected Sprague-Dawley rat assessed as effect on renal function at 50 mg/kg, perorally administered every 12 hrs for 3 days; assay type: organism-based; parameters: dose 50 mg/kg, route oral; settings: in vivo, po, in the assay text read “every 8 hrs” for “every 12 hrs”; method in brief: as §2
[21] = Inhibition of somatostatin receptor at 10 uM; method in brief: as §5
[22] = molecular target: 5-hydroxytryptamine receptor 7 (Homo sapiens) (UniProt P34969); assay: Inhibition of 5HT7 receptor at 10 uM; method in brief: as §4
[23] = molecular target: Melatonin receptor type 1A (Homo sapiens) (UniProt P48039); assay: Inhibition of melatonin MT1 receptor at 10 uM; method in brief: as §3
Salmonella typhimurium = assay: Genotoxicity in Salmonella enterica serovar Typhimurium TA98 assessed as increase in number of revertants in presence of rat liver S9 fraction by Ames test; assay type: toxicity, organism-based; settings: salmonella enterica subsp. enterica serovar typhimurium
Method in brief: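 Liquid-culture Ames assay run by a contractor: S. Typhimurium TA98 and TA100 exposed for 96 h in histidine-free medium, with and without rat liver S9, at 5, 10, 50 and 100 μM (plus higher concentrations); growth read spectrophotometrically by pH-indicator colour change. Parallel bacterial cytotoxicity assay at same concentrations.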

Plasmodium berghei = assay: Antiplasmodial activity as reduced parasitaemia against Plasmodium berghei NK65 infected Sprague-Dawley rat at 50 mg/kg every 12 hrs peroral dose for 3 days
[24] = molecular target: Nociceptin receptor (Homo sapiens) (UniProt P41146); assay: Inhibition of ORL1 receptor at 10 uM; method in brief: as §4
Rattus norvegicus [25] = assay: Toxicity in Plasmodium berghei NK65 infected Sprague-Dawley rat assessed as effect on glucose levels at 50 mg/kg, perorally administered every 8 hrs for 3 days; assay type: organism-based; parameters: dose 50 mg/kg, route oral; settings: in vivo, po; method in brief: as §2
Rattus norvegicus [26] = assay: Toxicity in Plasmodium berghei NK65 infected Sprague-Dawley rat assessed as effect on liver enzyme levels at 50 mg/kg, perorally administered every 12 hrs for 3 days; assay type: organism-based; parameters: dose 50 mg/kg, route oral; settings: in vivo, po, in the assay text read “every 8 hrs” for “every 12 hrs”; method in brief: as §2
[27] = molecular target: Histamine H2 receptor (Homo sapiens) (UniProt P25021); assay: Inhibition of histamine H2 receptor at 10 uM; method in brief: as §3
Sequence of Histamine H2 receptor (Homo sapiens) (P25021 whole entry): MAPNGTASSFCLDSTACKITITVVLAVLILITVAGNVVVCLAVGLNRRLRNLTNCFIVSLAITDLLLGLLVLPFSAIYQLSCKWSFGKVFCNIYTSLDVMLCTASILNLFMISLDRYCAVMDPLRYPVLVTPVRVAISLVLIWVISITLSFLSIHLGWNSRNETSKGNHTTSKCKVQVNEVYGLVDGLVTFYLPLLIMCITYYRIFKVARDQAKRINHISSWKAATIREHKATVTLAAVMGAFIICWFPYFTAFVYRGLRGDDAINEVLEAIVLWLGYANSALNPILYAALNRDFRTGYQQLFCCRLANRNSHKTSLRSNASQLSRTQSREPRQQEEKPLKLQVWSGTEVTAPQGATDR

Sequence of Adenosine receptor A3 (Homo sapiens) (P0DMS8 whole entry): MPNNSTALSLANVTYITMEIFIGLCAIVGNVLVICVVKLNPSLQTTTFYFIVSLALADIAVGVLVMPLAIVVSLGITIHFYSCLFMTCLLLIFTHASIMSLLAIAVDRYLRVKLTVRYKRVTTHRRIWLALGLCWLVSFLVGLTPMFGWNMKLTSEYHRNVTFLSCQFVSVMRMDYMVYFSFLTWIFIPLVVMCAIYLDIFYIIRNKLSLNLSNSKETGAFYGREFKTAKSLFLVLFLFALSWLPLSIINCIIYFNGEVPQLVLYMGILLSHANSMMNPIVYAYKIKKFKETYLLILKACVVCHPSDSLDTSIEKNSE
Sequence of Mu-type opioid receptor (Homo sapiens) (P35372 whole entry): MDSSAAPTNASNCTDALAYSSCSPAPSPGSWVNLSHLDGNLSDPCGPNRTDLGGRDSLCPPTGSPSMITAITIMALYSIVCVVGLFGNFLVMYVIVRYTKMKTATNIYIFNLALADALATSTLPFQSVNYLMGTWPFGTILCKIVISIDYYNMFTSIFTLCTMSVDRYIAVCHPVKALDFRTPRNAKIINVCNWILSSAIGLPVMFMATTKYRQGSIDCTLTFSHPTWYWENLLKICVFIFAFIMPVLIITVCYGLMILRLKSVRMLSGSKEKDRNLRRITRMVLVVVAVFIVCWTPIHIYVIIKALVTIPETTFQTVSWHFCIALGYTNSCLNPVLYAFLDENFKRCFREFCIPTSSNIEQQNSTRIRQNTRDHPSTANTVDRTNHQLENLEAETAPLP
Sequence of Muscarinic acetylcholine receptor M1 (Homo sapiens) (P11229 whole entry): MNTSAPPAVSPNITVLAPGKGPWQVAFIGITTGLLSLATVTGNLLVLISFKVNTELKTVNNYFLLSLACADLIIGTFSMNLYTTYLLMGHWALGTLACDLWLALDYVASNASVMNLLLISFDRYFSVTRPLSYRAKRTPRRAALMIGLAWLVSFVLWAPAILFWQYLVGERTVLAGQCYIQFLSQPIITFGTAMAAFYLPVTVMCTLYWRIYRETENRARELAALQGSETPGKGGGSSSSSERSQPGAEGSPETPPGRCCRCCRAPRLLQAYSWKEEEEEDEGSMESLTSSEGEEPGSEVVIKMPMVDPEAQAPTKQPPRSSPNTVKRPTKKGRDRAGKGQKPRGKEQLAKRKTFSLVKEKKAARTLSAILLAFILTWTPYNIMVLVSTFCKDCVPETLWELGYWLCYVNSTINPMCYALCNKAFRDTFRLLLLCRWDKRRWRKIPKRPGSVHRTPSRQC
Sequence of Muscarinic acetylcholine receptor M3 (Homo sapiens) (P20309 whole entry, looked up): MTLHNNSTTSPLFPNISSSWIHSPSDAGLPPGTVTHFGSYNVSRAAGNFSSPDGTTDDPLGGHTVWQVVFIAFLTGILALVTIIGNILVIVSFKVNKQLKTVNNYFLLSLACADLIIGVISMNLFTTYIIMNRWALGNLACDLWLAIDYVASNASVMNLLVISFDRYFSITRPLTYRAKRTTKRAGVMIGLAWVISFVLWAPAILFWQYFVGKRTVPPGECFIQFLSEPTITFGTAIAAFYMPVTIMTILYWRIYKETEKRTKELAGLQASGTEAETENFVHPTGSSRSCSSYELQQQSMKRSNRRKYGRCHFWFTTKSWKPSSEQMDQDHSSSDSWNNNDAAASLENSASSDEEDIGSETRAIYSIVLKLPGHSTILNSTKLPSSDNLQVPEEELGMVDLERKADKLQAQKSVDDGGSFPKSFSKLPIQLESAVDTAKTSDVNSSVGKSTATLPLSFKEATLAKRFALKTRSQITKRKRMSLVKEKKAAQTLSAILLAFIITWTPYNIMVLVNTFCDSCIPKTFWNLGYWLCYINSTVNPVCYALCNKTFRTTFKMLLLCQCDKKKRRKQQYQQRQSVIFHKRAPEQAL
Sequence of Endothelin-1 receptor (Homo sapiens) (P25101 whole entry): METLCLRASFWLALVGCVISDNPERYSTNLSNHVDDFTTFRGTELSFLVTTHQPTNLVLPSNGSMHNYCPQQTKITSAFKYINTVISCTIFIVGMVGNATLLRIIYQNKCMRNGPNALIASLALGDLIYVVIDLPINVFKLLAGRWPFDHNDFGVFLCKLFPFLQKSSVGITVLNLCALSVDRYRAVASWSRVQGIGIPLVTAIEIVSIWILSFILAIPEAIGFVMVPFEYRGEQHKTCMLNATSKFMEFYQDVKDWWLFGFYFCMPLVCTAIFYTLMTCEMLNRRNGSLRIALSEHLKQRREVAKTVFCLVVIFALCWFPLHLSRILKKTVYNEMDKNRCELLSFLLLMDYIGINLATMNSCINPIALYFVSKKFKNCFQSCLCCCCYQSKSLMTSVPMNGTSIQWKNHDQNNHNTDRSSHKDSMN
Sequence of Nociceptin receptor (Homo sapiens) (P41146 whole entry): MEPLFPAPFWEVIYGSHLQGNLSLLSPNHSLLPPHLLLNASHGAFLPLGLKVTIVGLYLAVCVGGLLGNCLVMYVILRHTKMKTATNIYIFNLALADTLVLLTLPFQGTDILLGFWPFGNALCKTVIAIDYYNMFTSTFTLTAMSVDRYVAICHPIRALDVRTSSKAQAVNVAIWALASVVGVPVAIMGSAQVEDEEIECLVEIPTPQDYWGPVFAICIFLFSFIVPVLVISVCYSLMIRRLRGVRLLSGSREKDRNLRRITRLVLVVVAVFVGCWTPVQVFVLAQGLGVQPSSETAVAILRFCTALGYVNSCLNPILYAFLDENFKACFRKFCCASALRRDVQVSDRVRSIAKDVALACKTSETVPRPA
Sequence of Substance-K receptor (Homo sapiens) (P21452 whole entry): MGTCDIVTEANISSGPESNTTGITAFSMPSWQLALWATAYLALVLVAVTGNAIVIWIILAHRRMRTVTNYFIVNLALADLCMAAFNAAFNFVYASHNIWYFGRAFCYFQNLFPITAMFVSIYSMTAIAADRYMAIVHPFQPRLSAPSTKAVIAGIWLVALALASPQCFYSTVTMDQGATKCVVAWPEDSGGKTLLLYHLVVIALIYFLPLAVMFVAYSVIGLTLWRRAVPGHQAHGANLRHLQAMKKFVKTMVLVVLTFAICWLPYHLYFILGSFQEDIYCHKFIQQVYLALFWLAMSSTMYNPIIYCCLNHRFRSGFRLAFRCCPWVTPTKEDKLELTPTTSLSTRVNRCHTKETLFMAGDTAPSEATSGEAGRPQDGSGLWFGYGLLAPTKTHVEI
Sequence of B2 bradykinin receptor (Homo sapiens) (P30411 whole entry): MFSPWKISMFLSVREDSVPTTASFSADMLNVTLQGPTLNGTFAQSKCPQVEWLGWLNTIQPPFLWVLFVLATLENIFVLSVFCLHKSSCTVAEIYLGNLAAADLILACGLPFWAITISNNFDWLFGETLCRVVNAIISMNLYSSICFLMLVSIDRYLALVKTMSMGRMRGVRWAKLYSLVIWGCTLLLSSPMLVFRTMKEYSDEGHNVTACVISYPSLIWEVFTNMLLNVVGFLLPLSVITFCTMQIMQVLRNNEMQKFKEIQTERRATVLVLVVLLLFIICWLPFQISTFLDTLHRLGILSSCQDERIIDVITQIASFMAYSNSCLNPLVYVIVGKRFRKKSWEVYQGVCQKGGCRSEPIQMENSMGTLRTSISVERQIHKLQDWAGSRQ
Sequence of 5-hydroxytryptamine receptor 7 (Homo sapiens) (P34969 whole entry): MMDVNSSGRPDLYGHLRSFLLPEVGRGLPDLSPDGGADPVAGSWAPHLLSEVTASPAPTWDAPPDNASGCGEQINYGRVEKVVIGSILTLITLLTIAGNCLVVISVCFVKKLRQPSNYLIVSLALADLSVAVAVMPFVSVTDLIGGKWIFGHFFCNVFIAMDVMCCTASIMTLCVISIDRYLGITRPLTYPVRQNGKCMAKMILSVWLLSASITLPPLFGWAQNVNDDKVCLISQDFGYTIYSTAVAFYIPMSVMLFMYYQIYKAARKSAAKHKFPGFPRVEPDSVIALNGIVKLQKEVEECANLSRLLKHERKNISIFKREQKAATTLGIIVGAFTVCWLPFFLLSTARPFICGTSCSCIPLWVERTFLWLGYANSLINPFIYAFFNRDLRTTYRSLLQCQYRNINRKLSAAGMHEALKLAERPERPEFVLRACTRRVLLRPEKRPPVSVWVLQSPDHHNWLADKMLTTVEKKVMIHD
Sequence of D(1A) dopamine receptor (Homo sapiens) (P21728 whole entry): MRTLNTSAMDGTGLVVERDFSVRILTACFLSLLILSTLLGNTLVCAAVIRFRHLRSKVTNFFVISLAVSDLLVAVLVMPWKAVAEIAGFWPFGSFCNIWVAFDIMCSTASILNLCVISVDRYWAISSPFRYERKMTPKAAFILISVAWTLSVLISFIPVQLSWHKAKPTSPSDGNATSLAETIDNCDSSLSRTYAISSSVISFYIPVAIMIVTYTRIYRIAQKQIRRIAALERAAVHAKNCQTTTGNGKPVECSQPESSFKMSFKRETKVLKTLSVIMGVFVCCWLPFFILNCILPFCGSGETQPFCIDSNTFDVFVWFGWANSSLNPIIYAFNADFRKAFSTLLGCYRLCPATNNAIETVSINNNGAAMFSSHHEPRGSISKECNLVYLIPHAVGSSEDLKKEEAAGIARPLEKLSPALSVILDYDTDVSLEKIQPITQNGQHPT

Q: For `COC(=O)N1CCC(CN(C2Cc3cc(C#N)ccc3N(Cc3cncn3C)C2)S(=O)(=O)c2ccccn2)CC1` (centres undefined), which EC50 (Plasmodium falciparum [1]) is on record?
A: Its EC50 is 15 nM.

Q: And the Activity (Rattus norvegicus [2])?
A: Its Activity is “Non-toxic”.

Q: And the half-life [3]?
A: The half-life was 5.8 min.

Q: And the Cmax [4]?
A: The Cmax was 4.2 µM.

Q: What about the inhibition [5] of the same compound?
A: The inhibition was “inactive”.

Q: What about the inhibition [6] of the same compound?
A: Its inhibition is “inactive”.

Q: And the IC50 [7]?
A: Its IC50 is 0.58 nM.

Q: What about the inhibition [8] of the same compound?
A: The inhibition was 64%.

Q: What about the Activity (Rattus norvegicus [9]) of the same compound?
A: Its Activity is “Non-toxic”.

Q: What about the EC50 (Plasmodium falciparum [10]) of the same compound?
A: Its EC50 is 18 nM.

Q: What about the inhibition [11] of the same compound?
A: The inhibition was “inactive”.

Q: What about the inhibition [12] of the same compound?
A: Its inhibition is “inactive”.

Q: What about the inhibition [13] of the same compound?
A: The inhibition was “inactive”.

Q: What about the inhibition [14] of the same compound?
A: The inhibition was “inactive”.

Q: What about the inhibition [15] of the same compound?
A: Its inhibition is “inactive”.

Q: What about the inhibition [16] of the same compound?
A: Its inhibition is “inactive”.

Q: What about the EC50 (Plasmodium falciparum [17]) of the same compound?
A: Its EC50 is 16 nM.

Q: What about the Activity (Rattus norvegicus [18]) of the same compound?
A: The Activity was “Non-toxic”.

Q: And the inhibition [19]?
A: The inhibition was “inactive”.

Q: And the Activity (Rattus norvegicus [20])?
A: The Activity was “Non-toxic”.

Q: And the inhibition [21]?
A: Its inhibition is “inactive”.

Q: And the inhibition [22]?
A: Its inhibition is “inactive”.

Q: What about the inhibition [23] of the same compound?
A: Its inhibition is “inactive”.

Q: What about the Activity (Salmonella typhimurium) of the same compound?
A: The Activity was “Non-toxic”.

Q: And the Activity (Plasmodium berghei)?
A: Its Activity is “inactive”.

Q: What about the inhibition [24] of the same compound?
A: The inhibition was “inactive”.

Q: And the Activity (Rattus norvegicus [25])?
A: Its Activity is “Non-toxic”.

Q: What about the Activity (Rattus norvegicus [26]) of the same compound?
A: Its Activity is “Non-toxic”.

Q: And the inhibition [27]?
A: Its inhibition is “inactive”.
